Data taken from ChEMBL document CHEMBL4002582, “Bioactive Terpenoids from Salvia plebeia: Structures, NO Inhibitory Activities, and Interactions with iNOS” (J Nat Prod, 2016).

Experiments:
BV-2 [1] = assay: Antiinflammatory activity in mouse BV2 cells assessed as inhibition of LPS-induced nitric oxide production incubated for 24 hrs by Griess assay; assay type: functional, cell-based; conditions: BV-2, 24 h
Method in brief: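 NO output from murine microglial BV-2 cells was stimulated with lipopolysaccharide. IC50 values were derived from the inhibition of LPS-induced NO generation, and results come from three experiments. 2-Methyl-2-thiopseudourea sulfate (SMT) was the positive control.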

BV-2 [2] = assay: Cytotoxicity against mouse BV2 cells assessed as effect on cell survival by MTT assay; assay type: cell-based

Row | Compound | IC50 (BV-2 [1]) [µM] | Activity (BV-2 [2])
1 | CSC(=N)N | 2.9 | 
2 | CC(C)c1cc2c(c(O)c1O)C[C@@]1(O)CCCC(C)(C)[C@@H]1CC2 | 10.6 | Non-Toxic
3 | CC1=CC[C@@H]2[C@@H]3C[C@H]1[C@@]2(C)[C@@H](O)C[C@@H]3C(C)C | 92.9 | Non-Toxic
4 | CC(=O)O[C@H]1CC(C)(C)C2=C(O)C(=O)c3cc(C(C)C)c(O)c(O)c3[C@@]2(C)C1 | 26.5 | Non-Toxic
5 | CO[C@H]1O[C@H]2CC[C@@]13c1c(cc(C(C)C)c(O)c1O)CC[C@H]3C2(C)C | > 30 | Non-Toxic
6 | CC(=O)O[C@H]1CC(C)(C)[C@@H]2C[C@@H]3OC[C@@]2(C1)c1c3cc(C(C)C)c(O)c1O | > 30 | Non-Toxic
7 | CC(=O)OC[C@@]1(O)CC[C@@H]2[C@H]([C@H]3[C@H]1CC[C@]3(C)O)C2(C)C | 47.6 | Non-Toxic
8 | CC(=O)[C@H]1CC[C@@H]2[C@@H]1[C@H](C(C)C)CC[C@@]2(C)O | 38.9 | Non-Toxic
9 | CC(C)C1=C[C@@]23CC[C@H]4C(C)(C)C[C@H](O)C[C@]4(CO2)C3=C(O)C1=O | 14.8 | Non-Toxic
10 | CC(=O)O[C@H]1CC(C)(C)[C@@H]2CC[C@@]34C=C(C(C)C)C(=O)C(O)=C3[C@@]2(CO4)C1 | 5.7 | Non-Toxic
11 | CC(C)C1=CC[C@@]2(C)[C@H](O)CC[C@](C)(O)[C@@H]2C1 [OPLODIOL] | 63.5 | Non-Toxic
